PAFAH1B3 inh: PAFAH1B3 enzyme inhibitors, primary screen, biochemical, fluorescence polarization, human. Platelet-activating factor acetylhydrolase IB subunit alpha1 (Homo sapiens), Q15102. recombinant PAFAH1B3, FP-rhodamine probe. inhibition, % at 3.39 µM. actives 0.28% (n = 340,000);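 active means inhibition above the screen-wide average of all tested compounds plus 3 SD, cut at about 25% in these data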;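 further: 0% = enzyme with DMSO only and 100% = wells lacking PAFAH1B3 protein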
ASAP1 inh: inhibitors of human ASAP1 ArfGAP activity, primary screen, biochemical, fluorescence polarization | AID 624377, 2012 | Arf-GAP with SH3 domain, ANK repeat and PH domain-containing protein 1 (Homo sapiens), … | ASAP1-stimulated ARF1 GTP hydrolysis, GDP FP detection | inhibition, % at 16.5 µM | actives 0.19% (n = 360,000); in the data active means inhibition above about 25%;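 further: 0% = vehicle with enzyme and substrate and 100% = no enzyme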
pPAFAH inh: pPAFAH enzyme inhibitors, primary screen, biochemical, fluorescence polarization, human; Platelet-activating factor acetylhydrolase (Homo sapiens), Q13093; recombinant pPAFAH, FP-rhodamine probe fluorescence polarization; inhibition, % at 3.39 µM; actives 1.5% (n = 330,000); AID 463082, 2010;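 active means inhibition above the mean inhibition across the screen plus 3 SD, cut at about 25% in these data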;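 further: inhibitors block binding of the rhodamine activity-based probe so polarization drops; 0% = enzyme with DMSO and 100% = wells lacking pPAFAH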
PAFAH2 inh: PAFAH2 enzyme inhibitors, primary screen, biochemical, fluorescence polarization, human; inhibition, % at 3.39 µM; Platelet-activating factor acetylhydrolase 2, cytoplasmic (Homo sapiens), Q99487; actives 0.99% (n = 340,000); recombinant PAFAH2, FP-rhodamine activity probe; AID 492956, 2010;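 active means inhibition above the mean over all tested compounds plus 3 SD, cut at about 30% in these data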;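 further: inhibitors block probe labeling of enzyme so polarization drops; 0% = enzyme with DMSO and 100% = wells lacking PAFAH2 protein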
ARFGAP1 inh: inhibitors of rat ARFGAP1 GAP activity, primary screen, biochemical, fluorescence polarization, GDP tracer; inhibition, % at 16.5 µM; Arfgap1-stimulated ARF1 GTP hydrolysis, GDP FP detection; ADP-ribosylation factor GTPase-activating protein 1 (Rattus norvegicus), Q62848; actives 0.26% (n = 360,000);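 active means inhibition above a per-plate limit, mean inhibition of low control wells plus 3 SD, cut at about 25% in these data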;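 further: 0% = DMSO wells with enzyme and 100% = wells lacking Arfgap1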
Target sequence (Q62848 1-136 limits assumed): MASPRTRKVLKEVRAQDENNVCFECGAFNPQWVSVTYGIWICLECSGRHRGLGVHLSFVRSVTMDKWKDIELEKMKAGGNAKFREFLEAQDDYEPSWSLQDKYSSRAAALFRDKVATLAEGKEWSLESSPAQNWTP
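Assay system: Rat Arfgap1 GAP domain (His6, aa 1-136), purified enzyme | Buffer or medium: HEPES 25 mM pH 7.5, NaCl 150 mM, MgCl2, DTT | Schedule: GTP hydrolysis reaction 2 h at 25 °C | Signal: FP of antibody-bound GDP Alexa 633 tracer, ex 620/em 688 nm | Measure: Percent inhibition of Arfgap1-stimulated GTP hydrolysis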
PAFAH1B2 FP inh: PAFAH1B2 enzyme inhibitors, primary screen, biochemical, fluorescence polarization, human. Platelet-activating factor acetylhydrolase IB subunit alpha2 (Homo sapiens), P68402. recombinant PAFAH1B2, FP-rhodamine activity probe. inhibition, % at 3.39 µM. actives 1.2% (n = 340,000). AID 492953, 2010;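 active means inhibition above the mean of all tested compounds plus 3 SD, cut at about 24% in these data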;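 further: 0% = enzyme with DMSO and 100% = wells lacking PAFAH1B2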
Target sequence (P68402 whole entry, looked up): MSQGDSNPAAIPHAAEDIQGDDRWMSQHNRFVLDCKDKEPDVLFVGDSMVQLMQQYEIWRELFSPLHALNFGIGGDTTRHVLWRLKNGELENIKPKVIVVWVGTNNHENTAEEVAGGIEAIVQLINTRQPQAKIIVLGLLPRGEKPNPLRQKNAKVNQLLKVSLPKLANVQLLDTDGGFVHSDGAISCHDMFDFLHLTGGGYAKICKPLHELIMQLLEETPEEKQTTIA
* hit, by the source's call; . = not tested or not shown. Only some compounds are listed: those with a hit (about 2.7% of all), similar ones and a draw of the others.

SMILES	PAFAH1B3 inh	ASAP1 inh	pPAFAH inh	PAFAH2 inh	ARFGAP1 inh	PAFAH1B2 FP inh
Cc1cc(O)c(Sc2ncn[nH]2)cc1NS(=O)(=O)c1ccc(Cl)cc1	-1	-1	2	-4	5	2
Cc1ccc(Nc2ccc(C(=O)O)cc2N)cc1	.	3	28*	.	9	.
O=C1CC(=C2c3ccccc3-c3ccccc32)C(=O)N1CCN1CCN(c2cccc(Cl)c2)CC1	1	3	26*	-6	1	-2
Cc1ccc(N2C(=O)CC(Sc3nc4ccccc4o3)C2=O)cc1Cl (stereo not drawn)	3	-1	-3	-3	9	30*
O=C(O)c1ccc(CN2C(=O)c3cccc4c([N+](=O)[O-])ccc(c34)C2=O)cc1	31*	.	.	16	.	18
O=C(N[C@H](C(=O)N1CCC[C@H]1C(=O)NCCc1ccccc1Cl)C1CCCCC1)c1ccc(Cl)c(Cl)c1	.	-8	.	.	5	.
NC(=S)Cc1nc(-c2ccc(Cl)cc2)cs1	4	13	25*	-1	0	6
CC(C)C[C@@H]1COc2cccc(N3CCCC3)c2S(=O)(=O)N1	.	-11	.	.	9	.
O=C(O)CCc1ccc(-c2ccc(Br)cc2)n1-c1ccc(O)cc1	0	-3	.	1	6	33*
COc1ccc(CCNC(=O)COC(=O)c2ccc(C)s2)cc1OC	6	-5	-1	6	4	7
O=S(=O)(Cc1ccc(Cl)cc1)Oc1ccc(Cl)cc1	5	4	.	-1	-8	25*
O=C(/C=C(\Nc1cccc(F)c1)c1ccccc1)c1ccccc1	.	-5	.	.	-2	.
Oc1ccc(N=Cc2ccc(OCc3ccccc3)cc2)cc1	28*	3	24	19	-13	24
Cc1cccc2cc(/C=N/Nc3ccc(C(=O)O)cc3)c(Cl)nc12	15	5	28*	26	-8	11
N#Cc1ccc(OCC(=O)N[C@@H](Cc2ccccc2)c2nc3ccccc3[nH]2)cc1	.	0	.	.	-1	.
C[C@@H]1CN([C@H](C)CO)C(=O)CCCn2nncc2CO[C@@H]1CN(C)C(=O)Nc1ccccc1	.	3	.	.	-6	.
Cc1ccc(S(=O)(=O)N(C)[C@H]2C[C@H]3c4[nH]c5c(-c6ccccc6)cccc5c4CCN3C(=O)[C@H]2[C@H](C)O)cc1	.	2	.	.	8	.
Cc1cc([N+](=O)[O-])cc2c1NC(c1ccccn1)C1CC=CC21 (stereo not drawn)	-2	3	14	7	-7	5
N=C1/C(=C/c2coc3ccccc3c2=O)C(=O)N=C2SC(c3ccco3)=NN12	.	.	22	.	.	.
Cc1[nH]nc2c1C(c1ccc3c(c1)OCO3)N(Cc1ccccc1)C2=O (stereo not drawn)	.	2	.	.	6	.
C=CCNC(=O)c1onc(CSc2ccc(F)c(F)c2)c1C(=O)O	6	-11	5	20	-3	10
CN(C)CCC(C(=O)c1ccccc1)c1cccnc1 (stereo not drawn)	3	11	.	0	11	-3
S=c1[nH]nc(COc2ccccc2)n1/N=C/c1ccccc1Br	9	2	13	11	-5	9
O=c1cc(-c2ccccc2)nc2cc(-c3ccc(Br)cc3)[nH]n12	18	-22	3	3	0	8
CCc1ccc(Nc2n[n+](-c3ccccc3)c(-c3ccc(N(CC)CC)cc3)s2)cc1	5	-2	30*	10	0	3

Screens from PubChem.
